# Assay outcomes deposited in PubChem by several laboratories.
# BB579 growth dn – growth inhibitors of yeast BB579 in restrictive medium, primary screen, yeast lifespan-shortening project, S. cerevisiae; OD615, 48 h; inhibition, % at 10 µM; 140,000 compounds, 0.51% hits;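 active means inhibition above a set limit, 3 SD over the mean compound inhibition, cut at about 44% in these data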
#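 Test system: DeaD yeast strain BB579 / Buffer or medium: restrictive glucose-based CSMM-D medium / Doses: single 10 µM dose / Schedule: 4 h cell preincubation, 48 h compound exposure, 30 °C humidified / Technique: culture absorbance at 615 nm / Controls: amphotericin B positive control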
# RAM network inh – inhibitors of the yeast RAM network, primary screen, dse1pr::URA3 reporter, 5-FOA selection; S. cerevisiae dse1pr::URA3 reporter, 5-FOA growth OD615, 2 d; analog-sensitive cbk1-as2 kinase mutant strain; 190,000 compounds, 1.8% hits; inhibition, % at 50 µM;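 active means inhibition above a set limit, 3 SD over mean compound inhibition, cut at about 8.4% in these data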;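 further: 0% = DMSO-only wells with no growth and 100% = 10 µM 1-NA-PP1 full growth; inhibition rescues growth on 5-FOA so higher OD means more RAM inhibition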
# Measles CPE – compounds protecting cells from measles virus cytopathic effect, primary screen, measles RdRp inhibitor project, single point, MLSMR library, absorbance; Measles virus-infected cells, CPE protection; protection (pct of control), % at 4 µM; 140,000 compounds, 1.5% hits; in the data active means protection mostly above about 24%, no sharp cut-off; inactive means mostly below about 26%
# Yeast life ext – compounds extending yeast replicative lifespan, primary screen, S. cerevisiae, OD615. S. cerevisiae growth with nicotinamide; deaD strain in restrictive glucose medium. 130,000 compounds, 0.68% hits. inhibition of the nicotinamide effect, % at 10 µM. AID 775, 2007;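 active means inhibition above a set limit, placed 3 SD over the median of all compounds, cut at about 26% in these data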;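 further: 0% = nicotinamide-treated wells and 100% = cells grown without nicotinamide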
#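 Material: Modified budding yeast, DeaD strain | Medium: Restrictive glucose medium | Probe or stimulus: 1.5 mM nicotinamide | Dosing: Single dose 10 µM compound, 0.25% DMSO | Times: 48 h at 30 °C | Technique: OD615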
# Active calls of the source: *; x = not tested or not shown. This is a sample that favours compounds with a hit; in the whole collection about 3.6% have one here.
SMILES,BB579 growth dn,RAM network inh,Measles CPE,Yeast life ext
Cc1ccc(/C=C/C(=O)C2C(=O)c3ccccc3C2=O)cc1,-20,3,1,42*
CC1(C)C/C(=N\NC(=S)Nc2ccccc2F)c2cc(O)ccc2O1,x,3,x,x
COc1cc(OC)cc(C(=O)N[C@H](C(=O)NCc2cccs2)C(C)C)c1,x,1,x,x
COc1ccc(NC(=O)c2ccc(NCCN3C(=O)CCC3=O)c([N+](=O)[O-])c2)cc1,x,2,x,x
Cc1ccc(-n2c3c(c(=O)[nH]c2=O)C(NS(=O)(=O)c2ccc(Cl)cc2)(C(F)(F)F)C(=O)N3)cc1 (configuration not stated),4,0,20,-4
COc1ccc2nc(SCc3cccc(C)c3)nc(C)c2c1,-47,6,8,-7
C/C(CC1(O)C(=O)N(C)c2ccccc21)=N\O (configuration not stated),-8,0,15,-4
CCc1ccccc1NC(=O)c1ccc(NS(C)(=O)=O)cc1,x,0,x,x
O=C(/C=C/c1ccccc1[N+](=O)[O-])N1CCN(c2ccccc2F)CC1,x,8.5*,x,x
COc1ccc(N2C(=O)c3ccccc3NC23C(=O)N(C)c2ccccc23)cc1 (configuration not stated),-37,0,2,-9
COCCCNc1c2c3c(cccc3[nH]c1=O)C(=O)c1ccccc1-2,0,-1,7,35*
Clc1ccccc1/C=C/C=N/Nc1nc(N2CCOCC2)nc(N2CCOCC2)n1,x,0,x,x
Cc1ccc(N=Nc2c(N)[nH]n3c(=O)cc(-c4ccccc4)nc23)cc1,-55,8.7*,38,3
Cc1sc2nc(C3CC3)nc(SCC(=O)N3c4ccccc4CC3C)c2c1C (configuration not stated),-44,6,64*,5
Cc1ccc(C(=O)c2ccccc2C(=O)O)c(O)c1,2,1,10,-6
CCc1cc2c(=O)[nH]c(-c3ccccn3)nc2s1,78*,-1,1,-6
Cc1cc2nc(-c3ccc(SCC(=O)Nc4ccc(S(=O)(=O)NC5CC5)cc4)nc3)[nH]c2cc1C,-27,9.3*,17,4
CCOc1cc(Br)ccc1S(=O)(=O)NCc1ccccc1,-14,-1,17,-6
CCOc1cc(S(=O)(=O)n2ccnc2)ccc1Cl,x,2,x,x
O=C(NCc1ccc(Cl)s1)c1cc(COc2c(F)cccc2F)on1,x,9.1*,x,x
Cc1ccc(C)c(NS(=O)(=O)c2ccc3[nH]c(=O)oc3c2)c1,x,3,x,x
COc1ccc(/C=C(/C(=O)c2ccc(Cl)cc2Cl)n2cncn2)cc1,-12,-2,2,43*
O=C(CSCc1ccco1)Nc1cc(C(F)(F)F)ccc1N1CCOCC1,-47,9.1*,18,-11
Cc1cc(C(=O)N/N=C/c2cccc([N+](=O)[O-])c2)c(C)o1,-58,3,33*,-14
O/N=C/c1ccc(OCc2ccccc2)c(Br)c1,45*,-1,42*,-11
SMILES,BB579 growth dn,RAM network inh,Measles CPE,Yeast life ext
CSc1nc(Cl)c(Cc2ccc(OC(C)C)cc2)c(N(C)C)n1,-11,8.9*,12,8
COc1cc2ccccc2cc1C(=O)NC(=S)Nc1cccc(C(=O)O)c1,x,8.9*,x,x
CCC(C)NS(=O)(=O)c1ccc(NC(=O)C(Sc2ccccc2)c2ccccc2)cc1 (configuration not stated),-9,1,32*,4
O=c1cc(O)c2ccccc2[nH]1,x,0,x,x
C/C(CC(=O)Nc1cccc(C(F)(F)F)c1)=N\NC(=O)C1CCCCC1,x,1,x,x
O=C(CCC(=O)N(CC(=O)NC1CCCC1)C1CCCCC1)Nc1ccccn1,x,0,x,x
Cc1cc(C(C)(C)C)cc(S(=O)(=O)Nc2ccc(O)c(C(=O)O)c2)c1C,-14,0,36*,-4
NS(=O)(=O)c1ccc(NC(=O)c2ccc(CNS(=O)(=O)c3cc(C(F)(F)F)ccc3Cl)cc2)cc1,x,2,x,x
CN(C)c1ccc(C(=O)c2ccccc2)cc1,-4,1,44*,-8
COc1cccc(C2C3=C(CC(C)(C)CC3=O)OC(N)=C2[N+](=O)[O-])c1 (configuration not stated),-27,3,3,-5
Cc1cc(C(=O)Nc2sc3c(c2C#N)CCC3)no1,-30,4,4,-1
